Results on 48 molecules are retold here after ChEMBL document CHEMBL4368884, “Structure-activity relationship of the cinnamamide family of antibiotic potentiators for methicillin-resistant Staphylococcus aureus (MRSA)” (Medchemcomm, 2018).

A value given as a limit tells only on which side of the number the result lay.

Broadly, the MIC is the least concentration at which growth counts as inhibited.

Data set [1] deals with Staphylococcus aureus. The data set is described as follows: Growth inhibition of Staphylococcus aureus MRSA252. Particulars: in vitro. It counts as organism-based. Summed up:
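Compound alone was two-fold serially diluted in cation-adjusted Mueller-Hinton II broth containing 2.4% DMSO. Bacteria were inoculated at 5 × 10⁵ CFU mL⁻¹ and incubated at 36 °C for 16–20 h. The MIC was read in triplicate.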

Data set [2] has as its system Staphylococcus aureus. The data set is described as follows: Potentiation of oxacillin-induced antibacterial activity against Staphylococcus aureus MRSA252 assessed as oxacillin MIC at 20 uM (reference value: 256 ug/ml). It counts as functional.
In data set [3] the test system is Staphylococcus aureus. The data set can be described thus: Potentiation of oxacillin-induced antibacterial activity against Staphylococcus aureus NRS386 assessed as oxacillin MIC at 20 uM. It counts as functional. Particulars: USA700 NRS386.
For data set [4], the system named is Staphylococcus aureus. The data set can be described thus: Potentiation of oxacillin-induced antibacterial activity against Staphylococcus aureus NRS70 assessed as oxacillin MIC at 20 uM. It counts as functional.
Data set [5] relates to Staphylococcus aureus. The data set is described as follows: Potentiation of oxacillin-induced antibacterial activity against methicillin/oxacillin/tetracycline-resistant Staphylococcus aureus NRS100 assessed as oxacillin MIC at 20 uM. In kind it is functional. In a few lines: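 Oxacillin MIC measured with the synthetic potentiator held at a fixed 20 μM. Two-fold serial dilution in cation-adjusted Mueller-Hinton II broth containing 2.4% DMSO. Inoculum 5 × 10⁵ CFU mL⁻¹, incubated at 36 °C for 16–20 h. Run in triplicate.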

In data set [6] the test system is Staphylococcus aureus. The data set is described as follows: Potentiation of oxacillin-induced antibacterial activity against Staphylococcus aureus MRSA252 assessed as fold reduction in oxacillin MIC at 20 uM relative to oxacillin alone. In kind it is functional.

Consider `COc1ccc(S(=O)(=O)N(CCO)c2ccccc2CN(C)C/C=C/c2ccc(Cl)cc2)cc1`, for which the “growth inhibition (GI)” value in data set [1] is listed as “Non-Toxic”. Besides, the MIC in data set [2] came to 128 µg/mL.
The matching figures for `Cc1ccc(S(=O)(=O)N(CCO)c2ccccc2CN(C)C(=O)/C=C/c2ccco2)cc1`: “Non-Toxic” and at least 256 µg/mL.
On the same counts, the results for `CN(Cc1ccccc1)Cc1ccccc1N(CCO)S(=O)(=O)c1ccc(C(F)(F)F)cc1` are “Non-Toxic” and at least 256 µg/mL.
The matching figures for `Cc1ccc(S(=O)(=O)N(CCO)c2ccccc2CN(C)C/C=C/c2ccc(Cl)cc2)cc1`: “Non-Toxic” and 32 µg/mL.
Consider `Cc1ccc(S(=O)(=O)N(CCO)c2ccccc2CN(C/C=C/c2ccc(Cl)cc2)CC(C)C)cc1`, for which, in data set [1], the “growth inhibition (GI)” value is “Non-Toxic”. The MIC in data set [2] turned out to be 128 µg/mL.
The matching figures for `CN(C/C=C/c1ccccc1)Cc1ccccc1N(CCO)S(=O)(=O)c1ccc(C(F)(F)F)cc1`: “Non-Toxic” and 32 µg/mL.
On the same counts, the results for `CN(Cc1ccccc1N(CCO)S(=O)(=O)c1ccsc1)C(=O)/C=C/c1ccc(Cl)cc1` are “Non-Toxic” and at least 256 µg/mL.
For `CC(=O)Nc1ccc(S(=O)(=O)N(CCO)c2ccccc2CN(C)C/C=C/c2ccc(Cl)cc2)cc1`, in data set [1], the “growth inhibition (GI)” value is “Non-Toxic”. Moreover, the MIC in data set [2] was at least 256 µg/mL.
On the same counts, the results for `CN(C/C=C/c1ccc(Cl)cc1)Cc1ccccc1N(CCO)S(=O)(=O)c1ccc(C(F)(F)F)cc1` are “Non-Toxic” and 64 µg/mL.
On the same counts, the results for `CN(Cc1ccccc1N(CCO)S(=O)(=O)c1ccc([N+](=O)[O-])cc1)C(=O)/C=C/c1ccc(C(F)(F)F)cc1` are “Non-Toxic” and at least 256 µg/mL.
`Cc1ccc(S(=O)(=O)N(CCO)c2ccccc2CN(C(=O)/C=C/c2ccc(C(F)(F)F)cc2)C(C)C)cc1`: the “growth inhibition (GI)” value in data set [1] is reported as “Non-Toxic”. The MIC in data set [2] is at least 256 µg/mL.
In the case of `Cc1ccc(S(=O)(=O)N(CCO)c2ccccc2CN(C)C(=O)/C=C/c2ccc(Br)s2)cc1`, in data set [1], the “growth inhibition (GI)” value was “Non-Toxic”. Besides, in data set [2], the MIC is at least 256 µg/mL.
The matching figures for `CN(Cc1ccccc1N(CCO)S(=O)(=O)c1ccc(C#N)cc1)C(=O)/C=C/c1ccc(C(F)(F)F)cc1`: “Non-Toxic” and 32 µg/mL.
On the same counts, the results for `Cc1ccc(S(=O)(=O)N(CCO)c2ccccc2CN(C)C/C=C/c2ccc(Cl)c(Cl)c2)cc1` are “Non-Toxic” and 32 µg/mL.
The matching figures for `Cc1ccc(S(=O)(=O)N(CCO)c2ccccc2CN(C)C/C=C/c2ccccc2)cc1`: “Non-Toxic” and at least 256 µg/mL.
As to `CN(Cc1ccccc1NS(=O)(=O)c1ccc(F)cc1)C(=O)/C=C/c1ccc(C(F)(F)F)cc1`, the “growth inhibition (GI)” value in data set [1] is recorded as “Non-Toxic”. In data set [2], the MIC is at least 256 µg/mL.
On the same counts, the results for `COc1ccc(/C=C/C(=O)N(C)Cc2ccccc2N(CCO)S(=O)(=O)c2ccc(C)cc2)cc1` are “Non-Toxic” and at least 256 µg/mL.
On the same counts, the results for `COc1ccc(S(=O)(=O)N(CCO)c2ccccc2CN(C)C/C=C/c2ccccc2)cc1` are “Non-Toxic” and at least 256 µg/mL.
With `C=CCN(Cc1ccccc1N(CCO)S(=O)(=O)c1ccc(OC)cc1)C(C)C`, the “growth inhibition (GI)” value in data set [1] was “Non-Toxic”. In data set [2], the MIC is at least 256 µg/mL.
For the molecule `CC(C)c1ccc(S(=O)(=O)N(CCO)c2ccccc2CN(C)C(=O)/C=C/c2ccc(C(F)(F)F)cc2)cc1`, in data set [1], the “growth inhibition (GI)” value is recorded as “Non-Toxic”. The minimal inhibitory concentration (MIC) in data set [2] was 32 µg/mL.
On the same counts, the results for `Cc1ccc(S(=O)(=O)N(CCO)c2ccccc2CN(C)C(=O)/C=C/c2ccc(Cl)cc2Cl)cc1` are “Non-Toxic” and at least 256 µg/mL.
On the same counts, the results for `Cc1ccc(S(=O)(=O)N(CCO)c2ccccc2CN(C)C(=O)c2ccc(Cl)cc2)cc1` are “Non-Toxic” and at least 256 µg/mL.
On the same counts, the results for `CC(=O)Nc1ccc(/C=C/C(=O)N(C)Cc2ccccc2N(CCO)S(=O)(=O)c2ccc(C)cc2)cc1` are “Non-Toxic” and at least 256 µg/mL.
Consider `COc1ccc(S(=O)(=O)N(CCO)c2ccccc2CN(C/C=C/c2ccc(Cl)cc2)CC(C)C)cc1`, for which the “growth inhibition (GI)” value in data set [1] is “Non-Toxic”. The MIC in data set [2] worked out at 128 µg/mL.
Turning to `C=CCN(C)Cc1ccccc1N(CCO)S(=O)(=O)c1ccc(Cl)cc1`, the “growth inhibition (GI)” value in data set [1] is “Non-Toxic”. Further, the minimum inhibitory concentration (MIC) in data set [2] is at least 256 µg/mL.
On the same counts, the results for `Cc1ccc(S(=O)(=O)N(CCO)c2ccccc2CN(C(=O)/C=C/c2ccc(C(F)(F)F)cc2)C2CC2)cc1` are “Non-Toxic” and at least 256 µg/mL.
On the same counts, the results for `Cc1ccc(S(=O)(=O)N(CCO)c2ccccc2CN(C)C(=O)CCc2ccc(Cl)cc2)cc1` are “Non-Toxic” and at least 256 µg/mL.
On the same counts, the results for `CN(Cc1ccccc1N(CCO)S(=O)(=O)c1ccc(OC(F)(F)F)cc1)C(=O)/C=C/c1ccc(C(F)(F)F)cc1` are “Non-Toxic” and 32 µg/mL.
On to `CN(C/C=C/c1ccc(Cl)cc1)Cc1ccccc1N(CCO)S(=O)(=O)c1ccc(Cl)cc1`, for which, in data set [1], the “growth inhibition (GI)” value was “Non-Toxic”. In addition, the MIC in data set [2] came out at 16 µg/mL.
The matching figures for `Cc1ccc(S(=O)(=O)N(CCO)c2ccccc2CN(C)C(=O)/C=C/c2ccc(F)cc2)cc1`: “Non-Toxic” and at least 256 µg/mL.
On the same counts, the results for `CN(C/C=C/c1ccc(Cl)cc1)Cc1ccccc1N(CCO)S(=O)(=O)Cc1ccccc1` are “Non-Toxic” and at least 256 µg/mL.
On the same counts, the results for `Cc1ccc(S(=O)(=O)N(CCO)c2ccccc2CN(C)C(=O)c2ccc3cc(Br)ccc3c2)cc1` are “Non-Toxic” and at least 256 µg/mL.
For the molecule `CN(Cc1ccccc1N(CCO)S(=O)(=O)c1ccc2c(c1)OCCO2)C(=O)/C=C/c1ccc(C(F)(F)F)cc1`, the “growth inhibition (GI)” value in data set [1] is “Non-Toxic”. In addition, the minimum inhibitory concentration (MIC) in data set [2] stood at 64 µg/mL.
As to `Cc1ccc(S(=O)(=O)N(CCO)c2ccccc2CN(C)C(=O)/C=C/c2ccc(Cl)cc2)cc1`, the minimum inhibitory concentration (MIC) in data set [3] came to 4 µg/mL; in data set [2], 2 µg/mL; in data set [4], 8 µg/mL; in data set [5], 2 µg/mL. The “growth inhibition (GI)” value in data set [1] is given as “Non-Toxic”. Also, the “fold change (FC)” value in data set [6] is 128.
For `Cc1ccc(S(=O)(=O)N(CCO)c2ccccc2CN(C)C(=O)COc2ccc(Cl)cc2)cc1`, in data set [1], the “growth inhibition (GI)” value is listed as “Non-Toxic”. Moreover, in data set [2], the MIC is at least 256 µg/mL.
On the same counts, the results for `Cc1ccc(S(=O)(=O)N(CCO)c2ccccc2CN(C)C(=O)/C=C/c2ccc(Cl)c(Cl)c2)cc1` are “Non-Toxic” and 16 µg/mL.
On to `CN(Cc1ccccc1N(CCO)S(=O)(=O)c1ccc(F)cc1)C(=O)/C=C/c1ccc(Cl)cc1`, for which the minimal inhibitory concentration (MIC) in data set [3] was found to be 1 µg/mL; in data set [2], 4 µg/mL; in data set [4], 8 µg/mL; in data set [5], 1 µg/mL. Moreover, the “growth inhibition (GI)” value in data set [1] was “Non-Toxic”. The “fold change (FC)” value in data set [6] was found to be 64.
`CN(Cc1ccccc1N(CCO)S(=O)(=O)c1cccs1)C(=O)/C=C/c1ccc(Cl)cc1`: the “growth inhibition (GI)” value in data set [1] is listed as “Non-Toxic”. For the same molecule, the MIC in data set [2] turned out to be 256 µg/mL.
The matching figures for `Cc1ccc(S(=O)(=O)N(CCO)c2ccccc2CN(C)C(=O)/C=C/c2ccc(-c3ccc(Cl)cc3)o2)cc1`: “Non-Toxic” and at least 256 µg/mL.
On the same counts, the results for `CCN(Cc1ccccc1N(CCO)S(=O)(=O)c1ccc(C)cc1)C(=O)/C=C/c1ccc(C(F)(F)F)cc1` are “Non-Toxic” and at least 256 µg/mL.
Take `Cc1ccc(S(=O)(=O)N(CCO)c2ccccc2C(=O)N(C)C/C=C/c2ccc(Cl)cc2)cc1`: the “growth inhibition (GI)” value in data set [1] is listed as “Non-Toxic”. For the same molecule, the MIC in data set [2] was at least 256 µg/mL.
The matching figures for `Cc1ccc(S(=O)(=O)N(CCO)c2ccccc2CN(C)C(=O)/C=C/c2cccnc2)cc1`: “Non-Toxic” and at least 256 µg/mL.
As for `Cc1ccc(S(=O)(=O)N(CCO)c2cccc(CN(C)C(=O)/C=C/c3ccc(C(F)(F)F)cc3)c2)cc1`, the “growth inhibition (GI)” value in data set [1] is given as “Non-Toxic”. In data set [2], the MIC is at least 256 µg/mL.
As to `Cc1ccc(S(=O)(=O)N(CCO)c2ccccc2CN(C)C(=O)/C=C/c2ccc(C(F)(F)F)cc2)cc1F`, the MIC in data set [3] was 8 µg/mL; in data set [2] it was 4 µg/mL; in data set [4], 16 µg/mL; in data set [5], 2 µg/mL. In addition, the “growth inhibition (GI)” value in data set [1] is reported as “Non-Toxic”. For the same molecule, the “fold change (FC)” value in data set [6] amounted to 64.
Take `Cc1ccc(/C=C/C(=O)N(C)Cc2ccccc2N(CCO)S(=O)(=O)c2ccc(C)cc2)cc1`: in data set [1], the “growth inhibition (GI)” value is “Non-Toxic”. Moreover, the minimum inhibitory concentration (MIC) in data set [2] came out at 64 µg/mL.
On to `CN(Cc1ccccc1N(CCO)S(=O)(=O)c1ccccc1)C(=O)/C=C/c1ccc(C(F)(F)F)cc1`, for which the MIC was 2 µg/mL in data set [3], 4 µg/mL in data set [2], 16 µg/mL in data set [4] and 2 µg/mL in data set [5]. The “growth inhibition (GI)” value in data set [1] was “Non-Toxic”. In addition, the “fold change (FC)” value in data set [6] came to 64.
As to `Cc1ccc(S(=O)(=O)N(CCO)c2ccccc2CNC(=O)/C=C/c2ccc(C(F)(F)F)cc2)cc1`, the “growth inhibition (GI)” value in data set [1] was “Non-Toxic”. Moreover, in data set [2], the MIC was at least 256 µg/mL.
The matching figures for `C=CCN(C)Cc1ccccc1N(CCO)S(=O)(=O)c1ccc(C)cc1`: “Non-Toxic” and at least 256 µg/mL.
